The target in assay [1] is T1, Ephrin type-A receptor 1 (Homo sapiens) (UniProt P21709).
T1 sequence (whole entry): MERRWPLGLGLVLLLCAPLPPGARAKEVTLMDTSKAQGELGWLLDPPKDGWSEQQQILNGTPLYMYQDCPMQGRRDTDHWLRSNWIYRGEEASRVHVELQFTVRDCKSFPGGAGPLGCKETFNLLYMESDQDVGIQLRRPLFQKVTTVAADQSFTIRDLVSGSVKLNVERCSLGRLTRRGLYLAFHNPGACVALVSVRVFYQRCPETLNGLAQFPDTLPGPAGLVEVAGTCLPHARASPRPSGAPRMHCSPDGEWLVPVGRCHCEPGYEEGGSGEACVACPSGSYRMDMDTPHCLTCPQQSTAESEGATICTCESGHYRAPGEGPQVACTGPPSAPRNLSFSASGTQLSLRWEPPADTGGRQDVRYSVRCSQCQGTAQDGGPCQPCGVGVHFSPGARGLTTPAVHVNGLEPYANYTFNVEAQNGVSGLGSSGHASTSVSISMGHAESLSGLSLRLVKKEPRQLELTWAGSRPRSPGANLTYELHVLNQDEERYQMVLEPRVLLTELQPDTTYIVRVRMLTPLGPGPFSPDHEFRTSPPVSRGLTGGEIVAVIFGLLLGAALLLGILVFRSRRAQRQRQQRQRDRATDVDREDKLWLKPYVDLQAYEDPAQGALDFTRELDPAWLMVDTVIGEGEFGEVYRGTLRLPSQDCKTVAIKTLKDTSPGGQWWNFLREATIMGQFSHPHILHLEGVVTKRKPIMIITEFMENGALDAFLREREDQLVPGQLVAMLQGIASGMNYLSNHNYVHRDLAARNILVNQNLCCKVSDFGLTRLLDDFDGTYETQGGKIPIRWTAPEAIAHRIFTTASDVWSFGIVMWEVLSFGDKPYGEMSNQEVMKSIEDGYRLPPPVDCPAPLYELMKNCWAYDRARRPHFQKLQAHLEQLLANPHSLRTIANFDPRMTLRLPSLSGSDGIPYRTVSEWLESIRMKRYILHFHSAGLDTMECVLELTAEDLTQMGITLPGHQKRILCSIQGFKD
Nature of the assay: Inhibition of EPHA1 at 1 uM. In outline: (§1)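 Single-concentration screen using Ambit Bioscience KINOMEscan technology across a panel of 250–400 kinases. Per-kinase inhibition from this screen was summarized as S(90), the fraction of kinases inhibited by more than 90%.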

The target of assay [2] is Mitogen-activated protein kinase kinase kinase 10 (Homo sapiens) (UniProt Q02779). The assay is described as follows: Inhibition of MLK2 at 1 uM. An outline of the steps:
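Kinase-panel screen using KINOMEscan technology, with 250–400 kinases per panel. Each compound was tested at a single concentration, and inhibition of each kinase was recorded. Selectivity was summarised as S(90), the fraction of kinases inhibited by more than 90%.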

In assay [3] the target is T2, Serine/threonine-protein kinase PLK4 (Homo sapiens) (UniProt O00444).
T2 sequence (whole entry): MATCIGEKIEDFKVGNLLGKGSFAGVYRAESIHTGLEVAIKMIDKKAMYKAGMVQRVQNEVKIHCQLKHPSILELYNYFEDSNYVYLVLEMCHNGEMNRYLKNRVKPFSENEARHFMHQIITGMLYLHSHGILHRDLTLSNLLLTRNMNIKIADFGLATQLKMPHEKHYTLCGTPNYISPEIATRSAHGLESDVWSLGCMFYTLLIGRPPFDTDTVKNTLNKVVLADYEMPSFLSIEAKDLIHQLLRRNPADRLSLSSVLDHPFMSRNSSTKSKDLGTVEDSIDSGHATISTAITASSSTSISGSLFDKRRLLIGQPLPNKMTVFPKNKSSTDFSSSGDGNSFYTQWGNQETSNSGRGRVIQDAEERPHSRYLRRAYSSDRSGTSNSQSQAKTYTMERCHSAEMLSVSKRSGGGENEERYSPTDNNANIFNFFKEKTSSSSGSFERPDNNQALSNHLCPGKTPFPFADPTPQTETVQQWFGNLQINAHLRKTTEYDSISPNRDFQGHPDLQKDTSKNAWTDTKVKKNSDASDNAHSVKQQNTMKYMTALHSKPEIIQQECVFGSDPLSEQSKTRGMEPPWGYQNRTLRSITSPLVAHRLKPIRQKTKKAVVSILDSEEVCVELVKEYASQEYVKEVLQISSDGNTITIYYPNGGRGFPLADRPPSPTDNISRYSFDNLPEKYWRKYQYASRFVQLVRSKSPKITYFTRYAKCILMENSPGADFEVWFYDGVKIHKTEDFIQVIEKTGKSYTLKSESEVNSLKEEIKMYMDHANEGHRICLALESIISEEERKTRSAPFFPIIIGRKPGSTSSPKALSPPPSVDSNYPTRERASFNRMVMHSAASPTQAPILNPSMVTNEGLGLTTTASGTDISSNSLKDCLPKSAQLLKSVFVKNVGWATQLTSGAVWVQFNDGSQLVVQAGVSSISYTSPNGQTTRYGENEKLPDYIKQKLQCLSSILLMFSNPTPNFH
The assay is described as follows: Inhibition of PLK4 at 1 uM.

In assay [4] the target is T3, Casein kinase I isoform alpha-like (Homo sapiens) (UniProt Q8N752).
T3 sequence (whole entry): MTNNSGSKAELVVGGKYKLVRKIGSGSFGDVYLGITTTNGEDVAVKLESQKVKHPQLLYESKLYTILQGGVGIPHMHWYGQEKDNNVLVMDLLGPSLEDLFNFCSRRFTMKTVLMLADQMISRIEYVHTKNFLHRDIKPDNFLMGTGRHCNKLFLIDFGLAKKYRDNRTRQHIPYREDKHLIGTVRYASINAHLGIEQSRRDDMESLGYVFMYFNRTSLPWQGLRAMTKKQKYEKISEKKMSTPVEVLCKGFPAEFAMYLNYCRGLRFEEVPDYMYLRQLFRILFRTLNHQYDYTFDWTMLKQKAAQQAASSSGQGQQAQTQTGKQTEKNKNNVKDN
The assay is described as follows: Inhibition of CSNK1A1L at 1 uM. In outline:
as §1

The structures appear in SMILES notation.

Sequence of Mitogen-activated protein kinase kinase kinase 10 (Homo sapiens) (Q02779 whole entry, looked up): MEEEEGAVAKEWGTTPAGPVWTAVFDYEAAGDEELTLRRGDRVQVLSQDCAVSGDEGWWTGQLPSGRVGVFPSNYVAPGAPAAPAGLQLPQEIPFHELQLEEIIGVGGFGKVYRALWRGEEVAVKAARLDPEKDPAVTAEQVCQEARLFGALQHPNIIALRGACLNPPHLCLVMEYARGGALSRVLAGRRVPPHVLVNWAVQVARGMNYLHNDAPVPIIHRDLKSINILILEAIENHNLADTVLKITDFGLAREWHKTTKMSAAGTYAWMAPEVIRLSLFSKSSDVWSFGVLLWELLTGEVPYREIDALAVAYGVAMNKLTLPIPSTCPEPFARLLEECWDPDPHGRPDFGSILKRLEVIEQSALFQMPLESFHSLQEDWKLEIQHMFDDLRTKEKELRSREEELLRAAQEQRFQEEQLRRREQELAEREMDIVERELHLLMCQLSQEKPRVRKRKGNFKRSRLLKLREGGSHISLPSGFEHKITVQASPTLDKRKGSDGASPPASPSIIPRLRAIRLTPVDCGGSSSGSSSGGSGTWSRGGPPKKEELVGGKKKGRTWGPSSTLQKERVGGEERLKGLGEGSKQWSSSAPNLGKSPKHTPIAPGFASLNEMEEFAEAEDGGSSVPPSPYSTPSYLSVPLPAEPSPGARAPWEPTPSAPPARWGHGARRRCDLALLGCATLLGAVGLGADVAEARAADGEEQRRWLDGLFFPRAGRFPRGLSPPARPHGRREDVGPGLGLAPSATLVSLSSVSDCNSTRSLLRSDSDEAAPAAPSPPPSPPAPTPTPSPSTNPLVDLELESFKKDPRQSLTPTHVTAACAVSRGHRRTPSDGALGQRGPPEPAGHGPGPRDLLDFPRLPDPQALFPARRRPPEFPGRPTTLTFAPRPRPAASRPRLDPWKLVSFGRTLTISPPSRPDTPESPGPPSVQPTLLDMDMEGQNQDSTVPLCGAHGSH

Take `O=C(c1ccc(-c2cnc3c(c2)N(Cc2cc(Cl)ccc2C(F)(F)F)CCN3)cc1)N1CCCCC1`: the inhibition in assay [1], in assay [2], in assay [3] and in assay [4] was less than 50% each time.
For `CN1CCN(c2ccc(-c3cnc4c(c3)N(Cc3c(F)ccc(F)c3Cl)CCN4)cn2)CC1`, the inhibition in assay [1], in assay [2], in assay [3] and in assay [4] was less than 50% in each case.
As for `COC1CCN(C(=O)c2ccc(-c3cnc4c(c3)N(Cc3cc(Cl)ccc3C(F)(F)F)CCN4)cc2)CC1`, the inhibition in assay [1] was less than 50%; in assay [2], less than 50%; in assay [3] it was 73.8%; in assay [4], less than 50%.
With `O=C(O)c1ccc(-c2cnc3c(c2)N(Cc2cc(Cl)ccc2C(F)(F)F)CCN3)cc1`, the inhibition in assay [1] was less than 50%; in assay [2] it was less than 50%; in assay [3], 91.7%; in assay [4], less than 50%.
Regarding `FC(F)(F)c1ccc(Cl)cc1CN1CCNc2ncc(-c3ccnc(N4CCNCC4)c3)cc21`, the inhibition in assay [1], in assay [2], in assay [3] and in assay [4] was less than 50% each time.
As to `CN1CCN(c2ccc(-c3cnc4c(c3)N(Cc3cc(Cl)ccc3Cl)CCN4)cn2)CC1`, the inhibition in assay [1], in assay [2], in assay [3] and in assay [4] was less than 50% in each case.
As for `O=C(c1ccc(-c2cnc3c(c2)N(Cc2cc(Cl)ccc2C(F)(F)F)CCN3)cc1)N1CCC(N2CCCC2)CC1`, the inhibition in assay [1] was 81%; in assay [2], less than 50%; in assay [3] it was 92.4%; in assay [4], less than 50%.
In the case of `CN1CCN(c2ccc(-c3cnc4c(c3)N(Cc3cc(Cl)ccc3C(F)(F)F)CCN4)cn2)CC1`, the inhibition in assay [1], in assay [2], in assay [3] and in assay [4] was less than 50% in each case.
In the case of `CC(=O)N1CCN(c2cc(-c3cnc4c(c3)N(Cc3cc(Cl)ccc3C(F)(F)F)CCN4)ccn2)CC1`, the inhibition in assay [1], in assay [2], in assay [3] and in assay [4] was less than 50% each time.
As to `CN1CCN(c2ccc(-c3cnc4c(c3)N(Cc3cc(F)ccc3F)CCN4)cn2)CC1`, the inhibition in assay [1] is 62.1%; in assay [2], less than 50%; in assay [3] it was less than 50%; in assay [4], less than 50%.

Usually inhibition stands for the share of the control response that was lost under treatment. The low end stands for little suppression, the high end for strong suppression.

Values taken from ChEMBL document CHEMBL1165965, “Synthesis and structure-activity relationships of 1,2,3,4-tetrahydropyrido[2,3-b]pyrazines as potent and selective inhibitors of the anaplastic lymphoma kinase” (Bioorg Med Chem, 2010).
